Screening results deposited in PubChem BioAssay by The Scripps Research Institute Molecular Screening Center.
PAFAH1B2 FP inh: PAFAH1B2 enzyme inhibitors, primary screen, biochemical, fluorescence polarization, human; Platelet-activating factor acetylhydrolase IB subunit alpha2 (Homo sapiens), P68402; recombinant PAFAH1B2, FP-rhodamine activity probe; inhibition, % at 3.39 µM; 1.2% of 340,000 active;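 active = inhibition above the mean of all tested compounds plus 3 SD, cut at about 24% in these data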;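 also: 0% = enzyme with DMSO and 100% = wells lacking PAFAH1B2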
Target sequence (P68402 whole entry, looked up): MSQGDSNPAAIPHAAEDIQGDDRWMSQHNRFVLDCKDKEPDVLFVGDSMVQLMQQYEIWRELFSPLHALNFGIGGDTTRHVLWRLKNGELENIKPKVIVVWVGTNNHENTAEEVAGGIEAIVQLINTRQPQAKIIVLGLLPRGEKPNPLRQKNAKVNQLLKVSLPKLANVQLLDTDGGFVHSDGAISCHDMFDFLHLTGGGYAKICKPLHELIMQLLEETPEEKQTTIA
ABHD4 inh: ABHD4 inhibitors, primary screen, biochemical, fluorescence polarization, mouse. AID 720543, 2013. (Lyso)-N-acylphosphatidylethanolamine lipase (Mus musculus), Q8VD66. purified mABHD4, FP-Rh probe fluorescence polarization. 0.54% of 370,000 active. inhibition, % at 8.92 µM;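 active = inhibition exceeding the mean over every tested compound plus 3 SD, cut at about 30% in these data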;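 also: 0% = plate median of compound wells and 100% = S159A mutant with DMSO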
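Assay system: mABHD4 protein; medium: HEPES pH 7.0, NaCl, Pluronic buffer; dosing: 8.92 µM, single dose; schedule: 45 min + 60 min at 25 °C; signal: FP readout, ex 525 nm / em 598 nm; read-out: normalized percent inhibition of probe labeling; repeats: single replicate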
pPAFAH inh: pPAFAH enzyme inhibitors, primary screen, biochemical, fluorescence polarization, human; Platelet-activating factor acetylhydrolase (Homo sapiens), Q13093; inhibition, % at 3.39 µM; 1.5% of 330,000 active; recombinant pPAFAH, FP-rhodamine probe fluorescence polarization; AID 463082, 2010;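 active = inhibition above the mean inhibition across the screen plus 3 SD, cut at about 25% in these data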;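 also: inhibitors block binding of the rhodamine activity-based probe so polarization drops; 0% = enzyme with DMSO and 100% = wells lacking pPAFAH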
Target sequence (Q13093 whole entry, looked up): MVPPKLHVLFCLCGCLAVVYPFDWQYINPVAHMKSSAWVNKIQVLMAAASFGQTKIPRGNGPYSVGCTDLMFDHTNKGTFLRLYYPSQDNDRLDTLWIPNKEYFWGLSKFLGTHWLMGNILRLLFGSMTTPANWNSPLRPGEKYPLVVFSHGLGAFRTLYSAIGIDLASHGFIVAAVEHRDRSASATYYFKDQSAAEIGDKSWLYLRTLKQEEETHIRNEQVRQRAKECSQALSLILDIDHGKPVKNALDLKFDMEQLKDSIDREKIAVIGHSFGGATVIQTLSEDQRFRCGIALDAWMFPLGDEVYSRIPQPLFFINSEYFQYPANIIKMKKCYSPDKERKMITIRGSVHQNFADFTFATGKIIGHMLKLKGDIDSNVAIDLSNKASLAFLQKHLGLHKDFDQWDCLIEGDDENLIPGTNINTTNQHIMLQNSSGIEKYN
PAFAH1B3 inh: PAFAH1B3 enzyme inhibitors, primary screen, biochemical, fluorescence polarization, human; Platelet-activating factor acetylhydrolase IB subunit alpha1 (Homo sapiens), Q15102; 0.28% of 340,000 active; recombinant PAFAH1B3, FP-rhodamine probe; inhibition, % at 3.39 µM;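 active = inhibition above the screen-wide average of all tested compounds plus 3 SD, cut at about 25% in these data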;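 also: 0% = enzyme with DMSO only and 100% = wells lacking PAFAH1B3 protein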
HTRA1 inh: HTRA1 serine protease inhibitors, primary screen, biochemical, fluorescence polarization, HTS; Q92743; recombinant HTRA1, FP-rhodamine activity-based probe; inhibition, % at 5.96 µM; 0.5% of 340,000 active; in the data active = inhibition above about 36%;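 also: 0% = enzyme with DMSO and 100% = wells lacking enzyme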
PAFAH2 FP inh: PAFAH2 enzyme inhibitors, primary screen, biochemical, fluorescence polarization, human; recombinant PAFAH2, FP-rhodamine activity probe; inhibition, % at 3.39 µM; 0.99% of 340,000 active;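 active = inhibition above the mean over all tested compounds plus 3 SD, cut at about 30% in these data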;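 also: inhibitors block probe labeling of enzyme so polarization drops; 0% = enzyme with DMSO and 100% = wells lacking PAFAH2 protein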
PAFAH2 confirm: PAFAH2 enzyme inhibitors, confirmation, biochemical, fluorescence polarization, human; shares compounds with PAFAH2 FP inh; recombinant PAFAH2, FP-rhodamine activity probe; inhibition, % at 3.39 µM; 65% of 2,300 active;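 active = mean inhibition over three repeats above a set limit taken from the earlier primary screen, cut at about 30% in these data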;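 also: inhibitor blocks binding of rhodamine activity probe so polarization falls; 0% = enzyme with DMSO and 100% = wells lacking PAFAH2 protein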
Numbers without * were called inactive; / = not tested or not shown. Hits are enriched below; roughly 2.8% of the tested compounds scored in any of these assays.

SMILES	PAFAH1B2 FP inh	ABHD4 inh	pPAFAH inh	PAFAH1B3 inh	HTRA1 inh	PAFAH2 FP inh	PAFAH2 confirm
Cc1cccc(NC(=O)N2CCC(N(C)CCC(C)C)CC2)c1	/	-2	/	/	/	/	/
CC(=O)c1cccc(NC(=O)COC(=O)c2cccc(N3C(=O)c4ccccc4C3=O)c2)c1	-1	-2	1	6	-17	52*	46*
Nc1cc(C(=O)OCC(=O)NCc2ccco2)ccc1Cl	1	-4	16	0	-3	36*	30*
O=C(O)c1cccc(-c2nnn(Cc3ccccc3Cl)n2)c1	7	-1	1	0	-3	84*	2
COCc1cc(N2CCN(C(=O)OC(C)(C)C)C[C@@H]2C)ccc1N1CCS(=O)(=O)CC1	/	-4	/	/	/	/	/
Cc1ccccc1NC(=O)CCS(=O)(=O)c1ccccc1	/	1	/	/	/	/	/
CC12CCC(C(=O)N(CSC(=S)N/N=C\c3ccccc3O)C1=O)C2(C)C (stereo unspecified)	11	20	5	5	26	38*	25
CC1(C)CC(=O)C=C(N=CC2=C(O)CC(C)(C)CC2=O)C1	2	4	2	-4	7	33*	7
COc1cc(NC(=O)COC(=O)C=C(C)C)c(C)cc1[N+](=O)[O-]	-2	1	8	9	-8	61*	28
Cn1c(=O)c2nc(Cl)c(-c3ccccc3)nc2n(C)c1=O	-1	6	-3	2	1	33*	38*
C=CCSC1=N/C(=C\c2cc(OC)c3c(c2)OCO3)C(=O)S1	-1	14	4	7	14	42*	43*
COC(=O)[C@]12C[C@H](CC(=O)NCCC(C)C)C(=O)N(Cc3cccc4ccccc34)C1=C[C@H](C(C)(C)C)O[C@@H]2C	/	-12	/	/	/	/	/
O=c1oc(-c2ccco2)nc2sc3c(c12)CCCC3	4	24	3	3	-34	72*	63*
CC(=O)c1cc(-c2ccc3[nH]ccc3c2)c(=O)n2c1CCC2	/	1	/	/	/	/	/
COc1cccc(/C=C/C(=O)OCC(=O)c2ccccc2)c1OC	7	-5	9	11	-10	58*	34*
NC[C@H](Cc1ccccc1)NCCCCC1CCCCC1	7	19	4	0	6	3	/
CCCc1ccc(OCC(=O)Nc2cc(S(=O)(=O)CC)ccc2O)cc1	13	-17	22	7	-3	33*	26
CCCCn1c(O)c(N=NC(=O)c2ccccc2NS(=O)(=O)c2cccs2)c2ccccc21	10	10	9	15	15	13	/
CCN(C(=O)C1CCCN1S(=O)(=O)c1cccnc1)c1ccccc1 (stereo unspecified)	/	-10	/	/	/	/	/
NC(Cc1ccc(Oc2ccc(O)cc2)cc1)C(=O)O (stereo unspecified)	/	/	4	/	/	/	/
COc1ccc(Br)c(C(=O)OCC(=O)NC2CCCCCC2)c1	0	1	14	7	-1	77*	60*
C[C@H]1[C@@H](NCc2cccs2)CC[C@@]23CCCN2C(=O)CCC[C@@H]13	/	0	/	/	/	/	/
CC(C)c1ccc(NC(=O)COC(=O)CC2CCCC2)cc1	4	-1	18	8	-11	54*	27
O=C(OCc1cn(Cc2cccc(F)c2F)nn1)N1CCOCC1	/	1	/	/	/	/	/
O=C(COC(=O)c1cc2c(s1)CCCC2)Nc1ccc(Cl)cn1	-3	7	0	2	-1	30*	33*
SMILES	PAFAH1B2 FP inh	ABHD4 inh	pPAFAH inh	PAFAH1B3 inh	HTRA1 inh	PAFAH2 FP inh	PAFAH2 confirm
COCCN1C(=O)/C(=C2/C(=O)N(CC(=O)Nc3ccccc3Cl)c3ccccc32)SC1=S	-2	-1	2	-9	-3	-3	/
Nc1nnc(CC(=O)N/N=C/c2ccc(-c3ccc(Cl)cc3Cl)o2)s1	-1	-2	15	-13	-22	50*	31*
Cc1c(Cl)cccc1N/C(=N/S(=O)(=O)c1cccs1)c1ccccc1	2	2	5	3	-12	-3	/
O=C(COC(=O)c1ccc(CN2CCCC2=O)cc1)Nc1ccc(F)cc1	0	2	8	6	9	85*	86*
CCCOc1ccc(-c2nc(CSCC(=O)NC3CC3)c(C)o2)cc1	/	1	/	/	/	/	/
FC(F)(F)Oc1ccc(Cn2ccc3ccc(-c4ccc5ccn(Cc6ccc(OC(F)(F)F)cc6)c5c4)cc32)cc1	/	1	/	/	/	/	/
CC1(C)CC(=O)C(C=Nc2cccnc2/N=C/C2=C(O)CC(C)(C)CC2=O)=C(O)C1	2	7	6	12	2	4	/
CC(C)n1nc(C(=O)Nc2nnc(SCc3c(Cl)cccc3Cl)s2)c2ccccc2c1=O	-1	8	1	-7	5	40*	66*
COc1cccc(/C=N/NC(=O)c2ccc(-c3ccccc3)cc2)c1O	3	16	15	11	33	7	/
CCCCNC(=O)C1(C(C)=O)CC(C(=O)OCC)=NO1 (stereo unspecified)	/	-2	/	/	/	/	/
COc1ccc(C(=O)CSc2nnc(-c3ccccn3)n2-c2ccccc2)cc1	/	6	/	/	/	/	/
O=C(CSc1nnc(-c2ccccn2)n1-c1ccccc1)c1ccc(F)cc1	/	-4	/	/	/	/	/
COc1ccccc1NC(=O)NN1CCCCC1	5	2	5	1	10	-1	/
CCCCCCNC(=O)C1CSCCS(=O)(=O)N1Cc1ccccc1 (stereo unspecified)	/	-4	/	/	/	/	/
N#CC1(NC(=O)COC(=O)c2ccccc2[N+](=O)[O-])CCCCC1	2	2	10	4	1	69*	74*
CCCCNC(=O)O[C@H]1CC[C@@]23CCCN2C(=O)CCC[C@H]3[C@H]1CCC	/	1	/	/	/	/	/
CCCC1OC23CCCCC2C(C#N)(C(=N)O3)C1(C#N)C#N (stereo unspecified)	15	10	13	21	12	30*	0
